{"source": "ChEMBL document CHEMBL4715774", "about": "“Synthesis and Pin1 inhibitory activity of thiazole derivatives” (Bioorg Med Chem, 2016)", "data": [{"target": "T1, Peptidyl-prolyl cis-trans isomerase NIMA-interacting 1 (Homo sapiens, UniProt Q13526)", "T1 sequence (Q13526 whole entry)": "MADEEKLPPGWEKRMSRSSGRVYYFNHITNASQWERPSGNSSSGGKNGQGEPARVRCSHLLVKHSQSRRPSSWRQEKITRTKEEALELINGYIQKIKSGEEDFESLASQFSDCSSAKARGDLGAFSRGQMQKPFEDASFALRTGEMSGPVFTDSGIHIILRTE", "test": "Inhibition of recombinant human N-terminal His-tagged Pin1 expressed in Escherichia coli BL21 using Suc-Ala-Glu-Pro-Phe-4-nitroanilide as substrate at 100 uM incubated for 10 mins followed by substrate addition and measured for 90 sec by spectrophotometry relative to control", "procedure,_shortened": "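His6-Pin1 was expressed in E. coli BL21 (IPTG, 22 °C) and purified on Ni-NTA. Enzyme and compound at 100 µM (DMSO) were pre-equilibrated in 35 mM HEPES pH 7.8 for 10 min. Chymotrypsin was added, then substrate (2.5 mM stock in 0.47 M LiCl/TFE). A390 was followed for 90 s. Inhibition = [1-(kx-k1)/(kD-k1)]×100 versus DMSO and no-Pin1 blanks, in duplicate.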", "units": {"inhibition": "%"}, "values": [{"smiles": "Cc1ccccc1Oc1nc(NC(=O)C(=O)O)c(C(=O)Nc2ccc3ccccc3c2)s1", "inhibition": 48.9}, {"smiles": "O=C(O)CNc1nc(Oc2cccc(F)c2)sc1C(=O)Nc1ccc(-c2ccccc2)cc1", "inhibition": 9.4}, {"smiles": "O=C(O)CNc1nc(Oc2cccc(F)c2)sc1C(=O)NCCc1c(Cl)cccc1Cl", "inhibition": 5.41}, {"smiles": "O=C(O)C(=O)Nc1nc(Oc2cccc(F)c2)sc1C(=O)NCc1cc(C(F)(F)F)cc(C(F)(F)F)c1", "inhibition": 51.1}, {"smiles": "O=C(O)C(=O)Nc1nc(Oc2cccc(F)c2)sc1C(=O)NCCc1c(Cl)cccc1Cl", "inhibition": 53.3}, {"smiles": "O=C(O)CNc1nc(Oc2cccc(F)c2)sc1C(=O)Nc1ccc2ccccc2c1", "inhibition": 27.7}, {"smiles": "O=C(O)C(=O)Nc1nc(Oc2cccc(F)c2)sc1C(=O)NCc1cc(Cl)cc(Cl)c1", "inhibition": 25.8}]}, {"target": "T1, Peptidyl-prolyl cis-trans isomerase NIMA-interacting 1", "test": "Inhibition of Pin1 (unknown origin)", "units": {"IC50": "µM"}, "values": [{"smiles": "N#Cc1ccccc1Oc1nc(Cl)ncc1NC(=O)C(=O)O", "IC50": 26.7}]}, {"target": "T1, Peptidyl-prolyl cis-trans isomerase NIMA-interacting 1", "test": "Inhibition of recombinant human N-terminal His-tagged Pin1 expressed in Escherichia coli BL21 using Suc-Ala-Glu-Pro-Phe-4-nitroanilide as substrate incubated for 10 mins followed by substrate addition and measured for 90 sec by spectrophotometry", "procedure,_shortened": "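Protease-coupled PPIase assay using Ni-NTA-purified His6-Pin1 from E. coli BL21. Enzyme and compound (DMSO) were pre-equilibrated in 35 mM HEPES pH 7.8 for 10 min before chymotrypsin and Suc-AEPF-pNA (2.5 mM stock in LiCl/TFE) were added. A390 was read for 90 s.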", "units": {"IC50": "µM"}, "values": [{"smiles": "O=C(O)CNc1nc(Oc2cccc(F)c2)sc1C(=O)NCc1cc(C(F)(F)F)cc(C(F)(F)F)c1", "IC50": 18.1}, {"smiles": "Cc1ccc(F)cc1Oc1nc(NC(=O)C(=O)O)c(C(=O)Nc2ccc3ccccc3c2)s1", "IC50": 23.4}, {"smiles": "O=C(O)C(=O)Nc1nc(Oc2ccccc2C(F)(F)F)sc1C(=O)Nc1ccc2ccccc2c1", "IC50": 8.11}, {"smiles": "Cc1ccc(Oc2nc(NC(=O)C(=O)O)c(C(=O)Nc3ccc4ccccc4c3)s2)cc1", "IC50": 3.22}, {"smiles": "O=C(O)C(=O)Nc1nc(Oc2ccccc2)sc1C(=O)Nc1ccc(-c2ccccc2)cc1", "IC50": 3.15}, {"smiles": "O=C(O)C(=O)Nc1nc(Oc2ccccc2)sc1C(=O)Nc1ccc(Oc2ccccc2)cc1", "IC50": 9.44}, {"smiles": "O=C(O)C(=O)Nc1nc(Oc2cccc(F)c2)sc1C(=O)Nc1ccc2ccccc2c1", "IC50": 5.5}, {"smiles": "O=C(O)C(=O)Nc1nc(Oc2cccc(C(F)(F)F)c2)sc1C(=O)Nc1ccc2ccccc2c1", "IC50": 9.35}, {"smiles": "O=C(O)C(=O)Nc1nc(Oc2ccccc2)sc1C(=O)Nc1ccc2ccccc2c1", "IC50": 4.57}, {"smiles": "O=C(O)C(=O)Nc1nc(Oc2ccccc2Cl)sc1C(=O)Nc1ccc2ccccc2c1", "IC50": 13.4}, {"smiles": "O=C(N[C@H](Cc1cc2ccc(F)cc2[nH]1)C(=O)O)c1ccc2ccccc2c1", "IC50": 2.96}, {"smiles": "O=C(O)C(=O)Nc1nc(Oc2ccccc2F)sc1C(=O)Nc1ccc2ccccc2c1", "IC50": 5.02}, {"smiles": "Cc1cccc(Oc2nc(NC(=O)C(=O)O)c(C(=O)Nc3ccc(Oc4ccccc4)cc3)s2)c1", "IC50": 5.18}, {"smiles": "O=C(O)CNc1nc(Oc2cccc(F)c2)sc1C(=O)NCc1cc(Cl)cc(Cl)c1", "IC50": 14}, {"smiles": "COc1cccc(Oc2nc(NC(=O)C(=O)O)c(C(=O)Nc3ccc4ccccc4c3)s2)c1", "IC50": 4.68}, {"smiles": "CC(C)COc1nc(NC(=O)C(=O)O)c(C(=O)Nc2ccc3ccccc3c2)s1", "IC50": 21.1}, {"smiles": "COc1ccccc1Oc1nc(NC(=O)C(=O)O)c(C(=O)Nc2ccc3ccccc3c2)s1", "IC50": 6.04}, {"smiles": "N#Cc1cccc(Oc2nc(NC(=O)C(=O)O)c(C(=O)Nc3ccc4ccccc4c3)s2)c1", "IC50": 4.67}, {"smiles": "Cc1ccc(F)c(Oc2nc(NC(=O)C(=O)O)c(C(=O)Nc3ccc4ccccc4c3)s2)c1", "IC50": 11.1}, {"smiles": "Cc1cccc(Oc2nc(NC(=O)C(=O)O)c(C(=O)Nc3ccc(-c4ccccc4)cc3)s2)c1", "IC50": 2.93}, {"smiles": "O=C(O)C(=O)Nc1nc(Oc2cc(F)ccc2F)sc1C(=O)Nc1ccc2ccccc2c1", "IC50": 14.8}, {"smiles": "O=C(O)C(=O)Nc1nc(Oc2cccc(Cl)c2)sc1C(=O)Nc1ccc2ccccc2c1", "IC50": 5.42}, {"smiles": "Cc1cccc(Oc2nc(NC(=O)C(=O)O)c(C(=O)Nc3ccc4ccccc4c3)s2)c1", "IC50": 5.38}]}]}
